Source: PubChem BioAssay (several laboratories)
NTR1 agonist: agonists of human NTR1, primary screen, imaging, U2OS cells, beta-arrestin-GFP, high content. Neurotensin receptor type 1 (Homo sapiens), P30989. NTR1-U2OS beta-arrestin-GFP spot imaging, agonist mode. activation, % at 20 µM. 330,000 compounds, 0.17% hits;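 active means activation at or above 40% of the spot to cytoplasm intensity ratio, with at least 20 cells analyzed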;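 further: 0% = DMSO without peptide and 100% = 100 nM NTR1 peptide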
MC4R ag barr: MC4R agonists recruiting beta-arrestin, primary screen, cell-based, luminescence, agonist arm of biased-ligand search; Melanocortin receptor 4 (Homo sapiens), P32245; U2OS MC4R beta-arrestin complementation; percent of melanotan II response, DMSO zero; activation, % at 8.9 µM; 360,000 compounds, 0.98% hits; AID 540308, 2011;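 active means activation above a per-plate cutoff, the mean activation of sample wells on that plate plus 3 SD, cut at about 8% in these data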
MC4R antag cAMP: MC4R antagonists of cAMP signaling, primary screen, cell-based, TR-FRET, antagonist arm of biased-ligand search. Melanocortin receptor 4 (Homo sapiens), P32245. MC4R-expressing cells, MTII-stimulated cAMP, LANCE TR-FRET. 360,000 compounds, 0.48% hits. inhibition, % at 6.5 µM;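 active means inhibition above its plate's cutoff, the mean of tested wells on that plate plus 3 SD, cut at about 29% in these data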;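 further: 0% = Melanotan II alone and 100% = Melanotan II plus saturating MCL0020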
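System: U2OS-MC4R stable cell line; Technique: Eu-cAMP/anti-cAMP TR-FRET, emission 671 nm; Repeats: single well per compound; Also added: Melanotan II; Dosing: one concentration, 6.5 µM nominal; Schedule: 30-min compound, 1-h challenge, 1-h detection, room temperature.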
NR1D1 modulator: modulators of Rev-erb alpha DNA binding, primary screen, biochemical, FITC-DNA, fluorescence polarization, uHTS; Nuclear receptor subfamily 1 group D member 1 (Homo sapiens), P20393; Rev-erbα–FITC-DNA binding, 90 min; activity, % at 10 µM; 370,000 compounds, 0.79% hits;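 active means activity above about 14%, limit read from the data; passing the limit was not always enough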;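 further: 0% = DMSO wells with 35 nM protein and 100% = DMSO wells with 750 nM protein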
Target sequence (P20393 whole entry, looked up): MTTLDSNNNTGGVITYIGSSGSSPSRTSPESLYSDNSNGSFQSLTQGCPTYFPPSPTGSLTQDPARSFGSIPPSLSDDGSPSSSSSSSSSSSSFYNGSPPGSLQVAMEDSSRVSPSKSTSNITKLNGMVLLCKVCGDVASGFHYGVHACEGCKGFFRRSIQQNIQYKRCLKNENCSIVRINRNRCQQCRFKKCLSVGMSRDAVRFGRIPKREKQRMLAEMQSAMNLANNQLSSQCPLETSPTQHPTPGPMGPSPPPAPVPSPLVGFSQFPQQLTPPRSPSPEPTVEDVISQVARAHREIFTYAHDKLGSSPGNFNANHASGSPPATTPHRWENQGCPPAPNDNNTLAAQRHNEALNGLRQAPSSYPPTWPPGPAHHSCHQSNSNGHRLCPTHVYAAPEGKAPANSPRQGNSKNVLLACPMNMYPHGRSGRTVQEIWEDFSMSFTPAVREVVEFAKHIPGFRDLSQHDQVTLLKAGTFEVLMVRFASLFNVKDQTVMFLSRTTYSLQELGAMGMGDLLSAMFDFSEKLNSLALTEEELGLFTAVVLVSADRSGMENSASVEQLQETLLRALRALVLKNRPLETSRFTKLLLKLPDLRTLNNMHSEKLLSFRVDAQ
PG9 binder: binders of HIV-1 gp120 antibody PG9, primary screen, biochemical, TR-FRET | TR-FRET gp120-PG9 antibody binding | inhibition, % at 6.7 µM | 360,000 compounds, 0.43% hits | AID 624416, 2012; in the data active means inhibition above about 8.5%
PG9 bind confirm: binders of anti-gp120 antibody PG9, confirmation, biochemical, TR-FRET | shares compounds with PG9 binder | TR-FRET PG9 antibody binding | inhibition, % at 6.7 µM | 1,500 compounds, 90% hits | AID 651571, 2012; in the data active means inhibition above about 9%
PGV04 counter: binders of control antibody PGV04, counter-screen for PG9 antibody binder project, biochemical, TR-FRET, distinct HIV envelope site; shares compounds with PG9 binder; TR-FRET PGV04 antibody-gp120 binding; inhibition, % at 6.7 µM; 1,500 compounds, 95% hits; AID 651604, 2012; in the data active means inhibition above about 9.5%
PG9 bind DR: small-molecule binders of antibody PG9, dose response, biochemical, TR-FRET, HIV-1 gp120 antibody; shares compounds with PG9 binder; TR-FRET PG9 antibody-gp120 binding inhibition; IC50, µM; 95 tested, under 10 active; in the data active means IC50 below about 10 µM
PGV04 DR counter: binders of control antibody PGV04, dose response, counter-screen for PG9 antibody binder project, biochemical, TR-FRET, distinct HIV envelope site. 95 compounds, 20% hits. TR-FRET binding to control antibody PGV04. IC50, µM. shares compounds with PG9 binder
PG126 binding DR: binders of control antibody PG126, dose response, counter-screen for PG9 antibody binder project, biochemical, TR-FRET, distinct HIV envelope site; shares compounds with PG9 binder; TR-FRET binding to antibody PG126, counterscreen; IC50, µM; 95 compounds, 20% hits; AID 651939, 2012
Active calls of the source: *; . = no result shown; ! = a repeat was not active. Hits are enriched below; roughly 2.5% of the tested compounds scored in any of these assays. Unless noted, no stated cut-off is given here; in the data, active means IC50 below about 9 µM; inactive means the rest.

SMILES | NTR1 agonist | MC4R ag barr | MC4R antag cAMP | NR1D1 modulator | PG9 binder | PG9 bind confirm | PGV04 counter | others
COC(=O)CC1C(=O)NCCN1C(=S)Nc1ccccc1 (stereo not drawn) | 0 | -3 | 7 | -4 | 0 | . | .
CC(=O)Nc1ccc(S(=O)(=O)Nc2nc3cc4c(cc3nc2Cl)OCCO4)cc1 | 1 | 3 | 11 | -4 | 13* | 26* | 35*
Cc1ccc(C)c(Cn2c(=O)n(CCC(=O)NCc3ccco3)c(=O)c3sccc32)c1 | 1 | 0 | 3 | 1 | 12* | 13* | 18*
Cc1[nH]c(=O)[nH]c(=O)c1CCSSCCc1c(C)[nH]c(=O)[nH]c1=O | . | . | . | 2 | 1 | . | .
COc1ccc(NC(=O)COc2nsnc2N2CCOCC2)cc1 | 0 | -2 | 1 | 1 | 0 | . | .
CCCCOc1ccc(C(=O)Nn2c(-c3cccs3)nc3ccccc3c2=O)cc1 | 2 | 1 | 2 | 11 | 30* | 37* | 59*
O=C(Nc1ccccc1)c1ccc(-c2ccc(F)cc2)s1 | -1 | 2 | -3 | 19 | 19* | 20* | 28*
Fc1cccc(-c2n[nH]c(=S)n2-c2ccccc2)c1 | 0 | -3 | 10 | 8 | 15* | 4 | 9.5*
CCCC(=O)OC[C@H]1CN(C2CCCC2)S(=O)(=O)c2c(Oc3ccc(F)cc3)cccc2O1 | . | . | . | 3 | 1 | . | .
CC1(C)S[C@@H]2C(NC(=O)[C@@H](N)c3ccc(O)cc3)C(=O)N2[C@H]1C(=O)O (stereo partly drawn) | . | . | . | -5 | . | . | .
O=C(Nc1ccccc1C(=O)Nc1ccccc1)c1ccccc1F | 3 | 2 | -4 | 15 | 21* | 21* | 28*
C#CCN1C(=O)[C@]2(OC[C@@H]3Cc4ccccc4[C@@H]3C=C2C)c2ccccc21 | . | . | . | 2 | 1 | . | .
CCOc1ccc(N(CC(=O)NCc2ccc(F)cc2)C(=O)c2snc(C(N)=O)c2N)cc1 | 0 | 13* | 10 | 3 | 9.4* | 18* | 25*
Cc1ccccc1NC(=O)CSc1nc2c(c(-c3ccco3)c1C#N)CCCC2 | 1 | 0 | 8 | 15 | . | . | .
CCOc1ccc(-c2cc(C(C)=O)c3n(c2=O)CCC3)cc1 | . | . | . | 2 | . | . | .
CCC(=O)NCc1cc(-c2nn(C)c(=O)c3ccccc23)ccc1C | 1 | -1 | 6 | 2 | 1 | . | .
CC1OC2CC(=O)OC2C2=C1C(=O)c1c(O)cccc1C2=O (stereo not drawn) | . | -3 | -12 | -14 | 15* | 14* | 17*
CCOC(=O)C1CCCN(C(=O)c2ccc(OC)c([N+](=O)[O-])c2)C1 (stereo not drawn) | 2 | 1 | 8 | -1 | -1 | . | .
O=C(O)C1CC=CCC1C(=O)N1CCN(c2nc(-c3ccccc3Cl)c3cc(Br)ccc3n2)CC1 (stereo not drawn) | 14 | 1 | 23 | 3 | 13* | 25* | 41*
CC(C)CNc1cccc2c1S(=O)(=O)N(Cc1cn(Cc3ccc(C(F)(F)F)cc3)nn1)Cc1ccccc1O2 | . | . | . | 3 | . | . | .
CN(CC(=O)Nc1ccc(F)cc1)C(=O)CCc1nc2sc3c(c2c(=O)[nH]1)CCCC3 | 0 | 0 | -5 | 16 | 15* | 13* | 31*
C[C@]12C=CC(=O)C=C1CCC1C2[C@@H](O)C[C@@]2(C)C1CC[C@]2(O)C(=O)COC(=O)CCC(=O)O (stereo partly drawn) | . | . | . | 0 | . | . | .
CC(C)c1ccc(NC(=O)OC2CCC23CCC(c2ccccc2)CC3)cc1 (stereo not drawn) | . | . | . | 0 | . | . | .
CCN(CC)c1ccc2cc(-c3nc4ccccc4n3C)c(=O)oc2c1 | . | 4 | -26 | 11 | 10* | 11* | 17*
CCC[C@H]1[C@@H](OC(=O)NCc2ccco2)CC[C@@]23CCCN2C(=O)CCC[C@@H]13 | . | . | . | 3 | . | . | .
SMILES | NTR1 agonist | MC4R ag barr | MC4R antag cAMP | NR1D1 modulator | PG9 binder | PG9 bind confirm | PGV04 counter | others
COc1ccc(Nc2nc3cc(C)ccc3cc2C#N)cc1 | -1 | 4 | 6 | 12 | 11* | 10* | 15*
COc1ccc2nc(-c3ccccc3)[nH]c(=O)c2c1 | . | -2 | 0 | 13 | 54* | 68* | 77*
Cc1ccnc(SCc2cc(=O)c(OC(=O)c3ccc(C)c([N+](=O)[O-])c3)co2)n1 | . | . | . | 6 | . | . | .
CCOC(=O)c1ccccc1NC(=O)Cn1c(=O)n(Cc2ccccc2)c(=O)c2c(C)c(C)sc21 | 5 | -1 | 18 | 5 | 12* | 5 | 7
CC1CCN(c2ccc(C(=O)O)cc2NS(=O)(=O)c2ccccc2[N+](=O)[O-])CC1 | . | . | . | -1 | . | . | .
Cc1cccc(C)c1NC(=O)Cn1nc(-c2ccc(Cl)s2)ccc1=O | 2 | -1 | -3 | -1 | 11* | 7 | 9
Cc1cnc(NC(=O)CCCSc2nc3ccccc3s2)s1 | 1 | 3 | 8 | 7 | 13* | 18* | 25*
CCN(CC)S(=O)(=O)c1ccc(O)c(C(=O)OCC(=O)N2CCCc3ccccc32)c1 | . | -1 | 6 | 2 | 1 | . | .
COC(=O)[C@]12C[C@H](CC(=O)NCCCN3CCCC3=O)C(=O)N(Cc3cccc4ccccc34)C1=C[C@H](C(C)(C)C)O[C@@H]2C | . | . | . | 3 | . | . | .
COc1ccc(-n2c(CN3CCOCC3)nc3ccc([N+](=O)[O-])cc3c2=O)c(OC)c1 | 0 | -1 | 5 | -5 | -1 | . | .
O=C(NCc1cccnc1)c1ccccc1NS(=O)(=O)c1ccccc1 | 0 | -3 | 6 | 2 | 11* | 9.5* | 19*
O=C(Nc1nc2c(Cl)cccc2s1)c1ccc(Br)o1 | 3 | 0 | 14 | 15 | 35* | 39* | 43*
